Type in all cases: functional
Assay [1] relates to HEp-2. The experiment in a line: Anticancer activity against human Hep2 cells assessed as growth inhibition at 50 uM after 48 hrs by SRB assay. The following applies: HEp-2, 48 h, read-out: GI. The procedure, abridged:
(§1)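 Cells exposed to test compounds at 50 µM for 48 h. Read-out is percent growth inhibition, with SEM given. 5-Fluorouracil and adriamycin serve as reference agents.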

The test system of assay [2] is DU-145. The experiment in a line: Anticancer activity against human DU145 cells assessed as growth inhibition at 50 uM after 48 hrs by SRB assay. To be noted: DU-145, 48 h, read-out: GI. The procedure, abridged:
as §1
In general terms: Sulforhodamine B stains cellular protein and so reports cell mass.

The subject of assay [3] is COLO 205. The assay is described as follows: Anticancer activity against human COLO205 cells assessed as growth inhibition at 50 uM after 48 hrs by SRB assay. To be noted: COLO 205, 48 h, read-out: GI. An outline of the steps: as §1
Assay [4] has as its system PC-3. The assay is described as follows: Anticancer activity against human PC3 cells assessed as growth inhibition at 50 uM after 48 hrs by SRB assay. To be noted: PC-3, 48 h, read-out: GI. An outline of the steps: as §1
Assay [5] relates to SW-620. The experiment in a line: Anticancer activity against human SW620 cells assessed as growth inhibition at 50 uM after 48 hrs by SRB assay. The following applies: SW-620, 48 h, read-out: GI. An outline of the steps:
as §1

Assay [6] relates to HT-29. The experiment in a line: Anticancer activity against human HT-29 cells assessed as growth inhibition at 50 uM after 48 hrs by SRB assay. The following applies: HT-29, 48 h, read-out: GI. The procedure, abridged: as §1

For `O=c1[nH]cc(F)c(=O)[nH]1` [FLUOROURACIL], the inhibition of growth at 50 µM in assay [1] came to 29%; in assay [2], 35%; in assay [3] it was 29%; in assay [4] it was 16%; in assay [5], 44%; in assay [6], 41%.
As to `CC(=O)O[C@H]1CC[C@@]2(C)[C@@H](CC[C@]3(C)[C@@H]2C(=O)C=C2[C@@H]4[C@@H](C)[C@H](C)CC[C@]4(C)CC[C@]23C)[C@@]1(C)C(=O)O`, the inhibition of growth at 50 µM in assay [1] stood at 47%; in assay [2], 83%; in assay [3], 54%; in assay [4] it was 62%; in assay [5], 44%; in assay [6] it was 44%.
On to `CCCC(=O)O[C@H]1CC[C@@]2(C)[C@@H](CC[C@]3(C)[C@@H]2CC=C2[C@@H]4[C@@H](C)[C@H](C)CC[C@]4(C)CC[C@]23C)[C@@]1(C)C(=O)O`, for which the inhibition of growth at 50 µM in assay [1] came to 63%; in assay [2], 89%; in assay [3], 67%; in assay [4], 83%; in assay [5], 79%; in assay [6], 57%.
As for `C[C@H]1[C@H](C)CC[C@]2(C)CC[C@]3(C)C(=CC(=O)[C@@H]4[C@@]5(C)CC[C@@H](O)[C@](C)(C(=O)O)[C@@H]5CC[C@]43C)[C@H]12` [11-KETO BOSWELLIC ACID], the inhibition of growth at 50 µM in assay [1] was 35%; in assay [2] it was 95%; in assay [3], 52%; in assay [4], 100%; in assay [5] it was 28%; in assay [6], 39%.
In the case of `C[C@H]1[C@H](C)CC[C@]2(C)CC[C@]3(C)C(=CC[C@@H]4[C@@]5(C)CC[C@@H](OC=O)[C@](C)(C(=O)O)[C@@H]5CC[C@]43C)[C@H]12`, the inhibition of growth at 50 µM amounted to 72% in assay [1]; 90% in assay [2]; 90% in assay [3]; 95% in assay [4]; 87% in assay [5]; 76% in assay [6].
Consider `COc1cccc2c1C(=O)c1c(O)c3c(c(O)c1C2=O)C[C@@](O)(C(=O)CO)C[C@@H]3O[C@H]1C[C@H](N)[C@H](O)[C@H](C)O1` [DOXORUBICIN], for which the inhibition of growth at 50 µM was 64% in assay [1]; 90% in assay [2]; 81% in assay [3]; 86% in assay [4]; 72% in assay [5]; 88% in assay [6].
As to `CC(=O)O[C@@H]1CC[C@@]2(C)[C@@H](CC[C@]3(C)[C@@H]2CC=C2[C@@H]4[C@@H](C)[C@H](C)CC[C@]4(C)CC[C@]23C)[C@@]1(C)C(=O)O`, the inhibition of growth at 50 µM in assay [1] amounted to 85%; in assay [2], 3%; in assay [3] it was 91%; in assay [4], 44%; in assay [5], 93%; in assay [6], 93%.
As to `COC(=O)[C@]1(C)[C@@H]2CC[C@]3(C)[C@H](CC=C4[C@@H]5[C@@H](C)[C@H](C)CC[C@]5(C)CC[C@]43C)[C@@]2(C)CC[C@@H]1O`, the inhibition of growth at 50 µM in assay [1] was found to be 0%; in assay [2], 3%; in assay [3] it was 22%; in assay [4], 7%; in assay [5] it was 9%; in assay [6], 5%.
As for `C[C@H]1[C@H](C)CC[C@]2(C)CC[C@]3(C)C(=CC(=O)[C@@H]4[C@@]5(C)CC[C@H](O)[C@](C)(C(=O)O)[C@@H]5CC[C@]43C)[C@H]12`, the inhibition of growth at 50 µM in assay [1] was found to be 51%; in assay [2] it was 84%; in assay [3], 49%; in assay [4] it was 70%; in assay [5] it was 45%; in assay [6], 44%.
Turning to `CCCC(=O)O[C@H]1CC[C@@]2(C)[C@@H](CC[C@]3(C)[C@@H]2C(=O)C=C2[C@@H]4[C@@H](C)[C@H](C)CC[C@]4(C)CC[C@]23C)[C@@]1(C)C(=O)O`, the inhibition of growth at 50 µM in assay [1] was 66%; in assay [2], 92%; in assay [3], 91%; in assay [4] it was 94%; in assay [5], 79%; in assay [6], 62%.
Take `CC(=O)O[C@H]1CC[C@@]2(C)[C@@H](CC[C@]3(C)[C@@H]2CC=C2[C@@H]4[C@@H](C)[C@H](C)CC[C@]4(C)CC[C@]23C)[C@@]1(C)C(=O)O`: the inhibition of growth at 50 µM came to 42% in assay [1]; 87% in assay [2]; 32% in assay [3]; 56% in assay [4]; 35% in assay [5]; 31% in assay [6].
On to `COC(=O)[C@@]1(C)[C@H](O)CC[C@@]2(C)[C@H]1CC[C@]1(C)[C@@H]2CC=C2[C@@H]3[C@@H](C)[C@H](C)CC[C@]3(C)CC[C@]21C`, for which the inhibition of growth at 50 µM worked out at 26% in assay [1]; 85% in assay [2]; 43% in assay [3]; 54% in assay [4]; 46% in assay [5]; 35% in assay [6].
As to `CO[C@@]12[C@H](COC(N)=O)C3=C(C(=O)C(C)=C(N)C3=O)N1C[C@@H]1N[C@@H]12` [MITOMYCIN], the inhibition of growth at 50 µM was determined as 58% in assay [1]; 48% in assay [2]; 43% in assay [3]; 55% in assay [4]; 55% in assay [5]; 60% in assay [6].
In the case of `CC(=O)O[C@@H]1CC[C@@]2(C)[C@@H](CC[C@]3(C)[C@@H]2C(=O)C=C2[C@@H]4[C@@H](C)[C@H](C)CC[C@]4(C)CC[C@]23C)[C@@]1(C)C(=O)O` [AKBA], the inhibition of growth at 50 µM came to 59% in assay [1]; 85% in assay [2]; 85% in assay [3]; 76% in assay [4]; 88% in assay [5]; 88% in assay [6].
For the compound `C[C@H]1[C@H](C)CC[C@]2(C)CC[C@]3(C)C(=CC(=O)[C@@H]4[C@@]5(C)CC[C@@H](OC(=O)CCC(=O)O)[C@](C)(C(=O)O)[C@@H]5CC[C@]43C)[C@H]12`, the inhibition of growth at 50 µM in assay [1] amounted to 6%; in assay [2] it was 51%; in assay [3], 2%; in assay [4], 38%; in assay [5], 4%; in assay [6] it was 5%.
For the compound `COC(=O)[C@]1(C)[C@@H]2CC[C@]3(C)[C@H](C(=O)C=C4[C@@H]5[C@@H](C)[C@H](C)CC[C@]5(C)CC[C@]43C)[C@@]2(C)CC[C@@H]1O`, the inhibition of growth at 50 µM in assay [1] was 0%; in assay [2], 4%; in assay [3], 21%; in assay [4], 5%; in assay [5], 10%; in assay [6] it was 8%.
As for `C[C@H]1[C@H](C)CC[C@]2(C)CC[C@]3(C)C(=CC(=O)[C@@H]4[C@@]5(C)CC[C@@H](OC=O)[C@](C)(C(=O)O)[C@@H]5CC[C@]43C)[C@H]12`, the inhibition of growth at 50 µM in assay [1] was 54%; in assay [2] it was 83%; in assay [3], 73%; in assay [4], 95%; in assay [5] it was 69%; in assay [6] it was 63%.
Take `C[C@H]1[C@H](C)CC[C@]2(C)CC[C@]3(C)C(=CC[C@@H]4[C@@]5(C)CC[C@H](OC(=O)CCC(=O)O)[C@](C)(C(=O)O)[C@@H]5CC[C@]43C)[C@H]12`: the inhibition of growth at 50 µM in assay [1] was determined as 11%; in assay [2] it was 48%; in assay [3], 19%; in assay [4] it was 35%; in assay [5] it was 5%; in assay [6] it was 13%.
As to `C[C@H]1[C@H](C)CC[C@]2(C)CC[C@]3(C)C(=CC(=O)[C@@H]4[C@@]5(C)CC[C@H](OC(=O)CCC(=O)O)[C@](C)(C(=O)O)[C@@H]5CC[C@]43C)[C@H]12`, the inhibition of growth at 50 µM in assay [1] was determined as 19%; in assay [2], 83%; in assay [3], 28%; in assay [4], 62%; in assay [5] it was 4%; in assay [6] it was 17%.
For the compound `C[C@H]1[C@H](C)CC[C@]2(C)CC[C@]3(C)C(=CC[C@@H]4[C@@]5(C)CC[C@@H](OC(=O)CCC(=O)O)[C@](C)(C(=O)O)[C@@H]5CC[C@]43C)[C@H]12`, the inhibition of growth at 50 µM in assay [1] was 55%; in assay [2] it was 93%; in assay [3], 88%; in assay [4], 90%; in assay [5], 67%; in assay [6], 72%.

Values taken from ChEMBL document CHEMBL1932969, “Acyl derivatives of boswellic acids as inhibitors of NF-κB and STATs” (Bioorg Med Chem Lett, 2012).
